# In the library only some 2.8% were active in any assay of this set; here they are far more common.
# EP2 modulator: EP2 receptor (human) modulation | P43116 | EP2-expressing cells, cAMP HTRF FRET, PGE2 co-stimulation | induction, % at 25 µM | 260,000 compounds, 0.83% hits | AID 940;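 active = compounds whose cAMP rise, as percent of the full-agonist control response, exceeds 60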;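 also: rat C6 glioma line stably carrying human EP2 under a CMV promoter; the protocol text gives 20 µM as final concentration; 100% = response of wells given 1 µM PGE2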
# NPY-Y2 PAM-ag: human NPY-Y2 potentiation or agonism, primary screen; 220,000 compounds, 0.45% hits; activation, % at 3.6 µM; P49146; AID 1359; cells expressing NPY-Y2, potentiator/agonist read-out; in the data active = activation above about 27%;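 also: cells stimulated with NPY near EC25 plus isoproterenol at EC100; 0% = vehicle plus submaximal agonist and 100% = vehicle plus saturating agonist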
# Target sequence (P49146 whole entry, looked up): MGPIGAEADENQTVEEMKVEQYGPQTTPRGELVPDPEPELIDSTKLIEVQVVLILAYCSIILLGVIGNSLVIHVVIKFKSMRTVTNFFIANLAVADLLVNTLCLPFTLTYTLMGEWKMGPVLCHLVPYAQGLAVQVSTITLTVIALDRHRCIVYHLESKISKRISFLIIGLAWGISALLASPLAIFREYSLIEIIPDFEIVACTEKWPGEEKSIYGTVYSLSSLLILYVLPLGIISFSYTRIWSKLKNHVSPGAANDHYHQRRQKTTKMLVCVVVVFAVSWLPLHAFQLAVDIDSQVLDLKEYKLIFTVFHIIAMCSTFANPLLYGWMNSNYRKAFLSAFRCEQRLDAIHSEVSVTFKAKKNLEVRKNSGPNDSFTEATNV
# PGE2 EP2 inh: blocks the human prostaglandin E2 receptor EP2; P43116; C6 glioma cells expressing human EP2, cAMP TR-FRET; cells stimulated with saturating PGE2; inhibition, % at 25 µM; 260,000 compounds, 0.52% hits;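 active = percent inhibition above 40 after rounding to a whole number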;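 also: rat C6 glioma host cells with rolipram phosphodiesterase inhibitor present; the protocol text gives 20 µM as final concentration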
# NPY1 pot ag: potentiates or activates human NPY-Y1 receptor. P25929. NPY-Y1 expressing cells, potentiator/agonist activation. activation, % at 3.6 µM. 220,000 compounds, 0.37% hits; in the data active = activation above about 33%, passing the limit was not always enough;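 also: cells stimulated with NPY at EC10 then isoproterenol at EC100; 0% = low agonist plus stimulus and 100% = saturating agonist plus stimulus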
# NPY Y2 blocker: NPY-Y2 (human) receptor antagonism; P49146; NPY-Y2 expressing cells, antagonist mode; inhibition, % at 2.7 µM; 140,000 compounds, 0.99% hits; AID 793; in the data active = inhibition above about 17%;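 also: 0% = vehicle with agonist challenge and 100% = reference antagonist with challenge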
# NPY-Y1 antag: blocks the human neuropeptide Y Y1 receptor; inhibition, % at 3.6 µM; 200,000 compounds, 1% hits; HEK293-CNG Y1 cells, membrane potential fluorescence; NPY at EC95, then isoproterenol; P25929;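 active = inhibition above the campaign mean inhibition of all tested compounds plus 3 SD, cut at about 20% in these data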;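 also: 0% = DMSO wells given NPY plus isoproterenol and 100% = isoproterenol alone without NPY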
#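 Material: HEK293 cells co-expressing NPY Y1 receptor and cyclic-nucleotide gated channel. Timing: compound incubation 1 h at room temperature, readout 45 min post-stimulation. Signal: fluorescence, membrane potential probe.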
# An asterisk follows results filed as active; . = no result shown; ! = repeats disagree.
SMILES,EP2 modulator,NPY-Y2 PAM-ag,PGE2 EP2 inh,NPY1 pot ag,NPY Y2 blocker,NPY-Y1 antag
CCCCC(CC)CNS(=O)(=O)c1ccc2c(c1)CCN2C(=O)CCC(=O)O (centres undefined),21,18,3,41*,0,-8
COCCNC(=S)N(CCN1CCOCC1)Cc1cc2cc(OC)ccc2[nH]c1=O,1,.,6,.,.,.
CCNC(=S)N(Cc1ccc(OC)cc1)Cc1cc2cc(OC)c(OC)cc2[nH]c1=O,-34,.,2,.,.,.
O=C(Nc1ccc2c(c1)OCCO2)C1CCN(C(=O)c2cccs2)CC1,-6,.,9,.,.,.
CCC1CCCCN1C(=O)/C=C/c1ccccc1Cl (centres undefined),3,.,4,.,.,.
Cc1ccc2nc(Cl)nc(-c3ccccc3)c2c1,52,-16,9,-19,.,7
Cc1ccc(SCCC(=O)OCC(=O)Nc2ccc(S(N)(=O)=O)cc2)cc1,-28,-16,3,-43,.,.
CC1=NN(C(=O)c2ccncc2)C(=O)[C@@H]1N=Nc1ccc2ccccc2c1,-21,.,58*,.,.,.
Cc1ccccc1C(=O)N1CCN(c2ccc(NC(=O)c3ccc4c(c3)OCO4)cc2)CC1,-6,56*,18,45*,.,-7
CC(C(=O)N1C2CCC1CC(c1ccc(F)cc1)C2)c1n[nH]c(=O)c2ccccc12 (centres undefined),-12,.,.,.,.,.
CCOC(=O)c1cc(C)sc1NC(=S)Nc1ccccc1,65*,4,9,4,2,-2
Cc1ccc(C(=O)NC(C)c2n[nH]c(=S)n2C)cc1 (centres undefined),34,.,14,.,.,.
CCN(CC)C(C)C(=O)Nc1c2c(cc3c1CCC3)CCC2 (centres undefined),23,-12,4,-14,5,5
O=C1C=C(NCc2ccc(Cl)cc2Cl)C2(CCCCC2)O1,-17,8,7,-19,26*,26*
CC(C)=CCc1c(O)c(CC=C(C)C)c2c(c1O)-c1cc(O)c(O)cc1CC2,.,.,54*,.,.,.
O=C(N/N=C/c1ccncc1)c1ccccc1OCc1ccc(Br)cc1,5,-54,4,-117,43*,32*
O=C(O)c1c(-c2c3ccc(=O)cc-3oc3cc(O)ccc23)cc2ccccc2c1-c1ccccc1,36,.,42*,.,.,.
CCOc1cc(C2NC(=O)NC(c3ccccc3)=C2C(N)=O)c(Cl)cc1O (centres undefined),15,.,11,.,.,.
O=C(Nc1ccccc1-c1nc2ccccc2s1)c1cccnc1Cl,63*,-27,13,-7,1,-1
COc1cccc(C2(NC(=O)Cc3ccc4c(c3)OCO4)CCCC2)c1,12,.,3,.,.,.
COc1ccccc1NC(=O)N(CCN1CCOCC1)Cc1cc2ccc(C)c(C)c2[nH]c1=O,8,.,7,.,.,.
CC[C@H](Cn1ncc2ccccc2c1=O)NC(=O)C1(c2ccc(OC)cc2)CCCCC1,15,.,.,.,.,.
Cc1cccc(C)c1Nc1c(-c2ccsc2)nc2ncccn12,-29,59*,4,46*,-2,-7
Cc1ccc(C2CC(c3cccs3)n3nc(N)nc3N2)cc1 (centres undefined),-7,12,1,2,0,22*
Cc1cc(N2C3CCC2CC(O)(c2cccc(F)c2)C3)nc(N)n1 (centres undefined),-82,.,.,.,.,.
SMILES,EP2 modulator,NPY-Y2 PAM-ag,PGE2 EP2 inh,NPY1 pot ag,NPY Y2 blocker,NPY-Y1 antag
CCC(Sc1nc2ccccc2o1)C(=O)O (centres undefined),29,-38,3,-13,.,21*
Cc1cc2cc(C(c3nnnn3C3CCCCC3)N3CCc4ccccc43)c(=O)[nH]c2cc1C (centres undefined),76*,.,13,.,.,.
COc1ccc(CC(=O)N2CCN(C(=O)Cc3ccc(OC)cc3)CC2)cc1,15,20,.,5,3,3
CCOc1ccc(C(=O)Nc2cc(C)on2)cc1OCC,10,5,9,-10,0,-1
COc1cc(C2Nc3c(Cl)cc(Cl)cc3C3C=CCC32)cc(OC)c1OC (centres undefined),62*,.,11,.,.,.
COc1ccc(-c2cc(C(=O)Nc3nc4ccccc4s3)c3ccccc3n2)cc1OC,-19,-141,8,-160,27*,29*
COc1cc(N=Nc2cccc(S(N)(=O)=O)c2)c2ccccc2c1N,-51,52*,79*!,61*,.,.
CCN(CC)C(=O)C(=O)NCc1ccc2c(c1)OCO2,2,.,9,.,.,.
COc1ccc(-n2c(=O)c3c(C)c(C)sc3n(Cc3cccc(F)c3)c2=O)c(OC)c1,61*,3,5,8,.,4
C=CCN(CC=C)Cc1c(O)ccc2c1oc(=O)c1ccccc12,.,-14,41*,-13,4,16
O=C(C1CCCCC1)N(Cc1ccco1)c1nc(-c2ccc(F)cc2)cs1,-9,.,8,.,.,.
CCCC(=O)N1c2cc(C)ccc2-c2c(ssc2=S)C1(C)C,67*,.,7,.,.,.
COc1ccc(-n2nnnc2SCC(=O)Nc2ccc(N(C)C)cc2)c(OC)c1,-22,.,10,.,.,.
CN1[C@@H](C(=O)N2CC3(C)CC2CC(C)(C)C3)C[C@@H](c2ccc(F)cc2)NS1(=O)=O (some centres undefined),-79,.,.,.,.,.
C/C(=N\Nc1cccc(Cl)c1)c1ccncc1,-7,40*,12,39*,.,-12
CC(CCc1ccccc1)NCC(O)c1ccc(O)c(C(N)=O)c1 (centres undefined),14,103*,10,116*,1,-14
O=C(Cc1ccccc1F)N1CCC[C@H]1Cn1nc(-c2ccc3c(c2)OCO3)ccc1=O,-29,.,.,.,.,.
N=c1c(C(=O)NCc2ccco2)cc2c(=O)n3ccccc3nc2n1Cc1ccc(Cl)cc1,.,-25,1,10,25*,36*
CCOC(=O)CNS(=O)(=O)c1ccc(S(=O)(=O)N2CCCCCC2)cc1,-17,.,15,.,.,.
CCCc1cc(=O)[nH]c(SCCOc2ccc(Cl)cc2)n1,64*,-23,7,-3,1,2
Cc1ccccc1N1CCN(CCCN2C(=O)CC(=C(c3ccccc3)c3ccccc3)C2=O)CC1,43,99*,13,105*,4,-19
CC(=O)c1sc(C(C)(C)C)cc1NC(=O)c1ccccc1C(=O)O,77*,1,20,3,.,.
CO[C@@H]1/C=C\O[C@]2(C)Oc3c(C)c(O)c4c(O)c(cc(O)c4c3C2=O)NC(=O)C(C)=C/C=C\[C@H](C)[C@@H](O)[C@H](C)[C@H](O)[C@H](C)[C@H](OC(C)=O)[C@@H]1C,38,.,45*,.,.,.
Cc1c(C(=O)N2CCCCC2)sc(NC(=O)c2cccc(F)c2)c1C#N,-64,.,9,.,.,.
Cn1c(=O)c2c(nc(SCC(=O)N3c4ccccc4CCc4ccccc43)n2C)n(C)c1=O,19,-2,-4,11,0,1
